In ChEMBL document CHEMBL1212925, “Replacement of imidazolyl by pyridyl in biphenylmethylenes results in selective CYP17 and dual CYP17/CYP11B1 inhibitors for the treatment of prostate cancer” (J Med Chem, 2010):
pIC50: −log10 of the molar value.

Assays:
[1] = target: T1, Steroid 17-alpha-hydroxylase/17,20 lyase (Homo sapiens, UniProt P05093); test: Inhibition of human CYP17 expressed in Escherichia coli
T1 sequence (P05093 whole entry): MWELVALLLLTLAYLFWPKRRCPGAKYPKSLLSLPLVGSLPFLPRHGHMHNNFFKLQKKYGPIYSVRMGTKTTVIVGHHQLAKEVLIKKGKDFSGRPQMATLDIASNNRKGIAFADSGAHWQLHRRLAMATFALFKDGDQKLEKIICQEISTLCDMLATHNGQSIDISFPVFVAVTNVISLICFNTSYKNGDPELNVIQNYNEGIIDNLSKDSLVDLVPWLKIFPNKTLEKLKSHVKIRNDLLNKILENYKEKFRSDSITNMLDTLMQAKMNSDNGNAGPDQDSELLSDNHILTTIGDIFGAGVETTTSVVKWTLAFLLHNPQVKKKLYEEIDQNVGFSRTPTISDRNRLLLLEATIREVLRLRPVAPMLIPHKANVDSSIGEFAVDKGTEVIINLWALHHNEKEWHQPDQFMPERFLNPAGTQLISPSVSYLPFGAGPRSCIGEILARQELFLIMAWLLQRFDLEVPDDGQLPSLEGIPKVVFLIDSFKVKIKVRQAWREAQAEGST
How it was run: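 Enzyme source: 50 000 sediment of homogenized E. coli co-expressing human CYP17 and NADPH-P450 reductase. Substrate and product separated by HPLC with UV detection.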

[2] = target: T2, Cytochrome P450 11B2, mitochondrial (Homo sapiens, UniProt P19099); test: Inhibition of human CYP11B2 expressed in hamster fibroblast
T2 sequence (P19099 whole entry): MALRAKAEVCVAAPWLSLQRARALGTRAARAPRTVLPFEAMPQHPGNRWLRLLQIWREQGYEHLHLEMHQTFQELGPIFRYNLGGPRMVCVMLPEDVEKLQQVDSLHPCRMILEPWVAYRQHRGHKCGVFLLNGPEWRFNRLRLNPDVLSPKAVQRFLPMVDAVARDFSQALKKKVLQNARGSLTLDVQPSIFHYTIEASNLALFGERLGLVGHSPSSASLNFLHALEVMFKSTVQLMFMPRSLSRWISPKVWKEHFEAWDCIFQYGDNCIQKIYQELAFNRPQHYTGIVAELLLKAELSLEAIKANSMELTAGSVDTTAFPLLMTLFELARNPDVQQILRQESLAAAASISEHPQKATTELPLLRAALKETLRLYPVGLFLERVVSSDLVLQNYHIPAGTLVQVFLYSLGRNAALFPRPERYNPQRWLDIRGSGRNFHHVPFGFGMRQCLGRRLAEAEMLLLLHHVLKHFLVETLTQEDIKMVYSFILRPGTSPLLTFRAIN
How it was run: (§1)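 V79 MZh hamster fibroblasts expressing human CYP11B1 or CYP11B2 incubated with [14C]11-deoxycorticosterone substrate at 100 nM and inhibitor at varied concentrations. Product formation monitored by HPTLC with phosphoimager. IC50 from mean of at least three tests; SD within 5%.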

Cytochrome P450 3A4 = Cytochrome P450 3A4 (Homo sapiens, UniProt P08684); test: Inhibition of recombinant CYP3A4 expressed in baculovirus-infected insect microsome; format: ADME
Aromatase = target: T3, Aromatase (Homo sapiens, UniProt P11511); test: Inhibition of human placental CYP19
T3 sequence (P11511 whole entry): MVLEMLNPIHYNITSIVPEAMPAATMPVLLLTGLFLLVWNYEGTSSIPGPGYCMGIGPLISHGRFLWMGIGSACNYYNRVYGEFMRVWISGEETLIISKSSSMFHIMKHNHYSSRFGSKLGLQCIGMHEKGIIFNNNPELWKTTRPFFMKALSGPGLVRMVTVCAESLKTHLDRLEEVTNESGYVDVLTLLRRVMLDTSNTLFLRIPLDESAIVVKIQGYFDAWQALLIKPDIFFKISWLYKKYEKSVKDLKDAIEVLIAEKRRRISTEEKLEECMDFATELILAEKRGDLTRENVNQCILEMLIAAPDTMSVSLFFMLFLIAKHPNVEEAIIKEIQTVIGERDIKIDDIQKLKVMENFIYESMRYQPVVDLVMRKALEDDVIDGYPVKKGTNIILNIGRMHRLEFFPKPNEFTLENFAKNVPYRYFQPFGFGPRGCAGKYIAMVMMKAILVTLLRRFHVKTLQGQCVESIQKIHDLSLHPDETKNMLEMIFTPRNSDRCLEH
How it was run: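 Human placental microsomes with [1β-3H]androstenedione substrate at 500 nM, run in vitro. IC50 values are means of at least three tests; SD within 5%.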

[3] = target: T4, Cytochrome P450 11B1, mitochondrial (Homo sapiens, UniProt P15538); test: Inhibition of human CYP11B1 expressed in hamster fibroblast; how it was run: as §1
T4 sequence (P15538 whole entry): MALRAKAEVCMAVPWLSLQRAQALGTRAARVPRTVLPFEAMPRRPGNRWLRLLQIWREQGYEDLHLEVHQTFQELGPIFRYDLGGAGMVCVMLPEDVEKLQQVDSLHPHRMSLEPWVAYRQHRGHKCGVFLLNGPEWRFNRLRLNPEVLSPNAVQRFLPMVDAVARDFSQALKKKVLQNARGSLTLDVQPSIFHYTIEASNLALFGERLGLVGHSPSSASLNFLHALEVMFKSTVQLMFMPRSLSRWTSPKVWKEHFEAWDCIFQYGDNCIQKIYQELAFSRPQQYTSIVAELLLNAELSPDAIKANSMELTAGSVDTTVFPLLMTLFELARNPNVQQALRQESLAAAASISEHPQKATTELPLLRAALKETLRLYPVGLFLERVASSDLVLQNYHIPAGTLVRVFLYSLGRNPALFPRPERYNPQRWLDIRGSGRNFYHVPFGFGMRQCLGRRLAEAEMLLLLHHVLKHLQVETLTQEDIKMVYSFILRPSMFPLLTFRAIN

Sequence of Cytochrome P450 3A4 (P08684 whole entry): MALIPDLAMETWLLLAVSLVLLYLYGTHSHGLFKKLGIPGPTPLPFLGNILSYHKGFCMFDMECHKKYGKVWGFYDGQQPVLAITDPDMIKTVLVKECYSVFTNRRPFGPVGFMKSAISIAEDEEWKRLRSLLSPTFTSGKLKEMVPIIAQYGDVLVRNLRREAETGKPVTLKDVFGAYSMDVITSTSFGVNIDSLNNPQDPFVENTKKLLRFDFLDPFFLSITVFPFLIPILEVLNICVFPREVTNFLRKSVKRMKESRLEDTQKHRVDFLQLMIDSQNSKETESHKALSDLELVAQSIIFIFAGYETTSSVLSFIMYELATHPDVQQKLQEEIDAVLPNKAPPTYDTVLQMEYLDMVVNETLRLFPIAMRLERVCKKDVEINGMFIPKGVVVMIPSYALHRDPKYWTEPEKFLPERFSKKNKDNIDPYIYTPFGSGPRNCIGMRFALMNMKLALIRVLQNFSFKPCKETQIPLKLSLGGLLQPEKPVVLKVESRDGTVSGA

pIC50 [1]	pIC50 [2]	pIC50 (Cytochrome P450 3A4)	pIC50 (Aromatase)	pIC50 [3]	Structure (SMILES)
< 5.00					CC(C)(C)OC(=O)Nc1ccc(-c2ccc(Cc3ccncc3)cc2)cc1NC(=O)OC(C)(C)C
6.61	6.47	5.49	5.51	6.60	Oc1ccc(-c2ccc(Cc3ccncc3)cc2)cc1
6.22	6.56			5.32	Fc1ccc(-c2ccc(Cc3ccncc3)cc2)cc1F
5.48					COc1ccc(-c2ccc(Cc3ccncc3)cc2)cc1F
< 5.30					CCC(c1ccc(-c2ccc(OC)cc2)cc1)n1ccnc1 (centres undefined)
	6.68		5.57	6.07	Oc1ccc(-c2ccc(Cc3ccncc3)cc2)cc1F
6.19	6.10			6.37	c1csc(-c2ccc(Cc3ccncc3)cc2)c1
< 5.30					CCC(c1ccc(-c2ccc(OC)cc2)cc1)c1cccnc1 (centres undefined)
5.39					Oc1ccc(-c2ccc(Cc3cccnc3)cc2)cc1
5.70					COc1ccc2cc(-c3ccc(Cc4ccncc4)cc3)ccc2c1
< 5.00					CC(C)(C)OC(=O)Nc1ccc(-c2ccc(Cc3ccncc3)cc2)cc1F
5.75					NC(=O)c1ccc(-c2ccc(Cc3ccncc3)cc2)cc1
6.39	6.39	5.61	4.61	6.28	Nc1ccc(-c2ccc(Cc3ccncc3)cc2)cc1
< 5.30					CC(=O)Nc1ccc(-c2ccc(Cc3ccncc3)cc2)cc1
	6.44		< 4.60	6.04	Nc1ccc(-c2ccc(Cc3ccncc3)cc2)cc1N
5.86					CC(C)(C)OC(=O)Nc1ccc(-c2ccc(Cc3ccncc3)cc2)cc1
5.79					CCC(c1ccncc1)c1ccc(-c2ccc(OC)cc2)cc1 (centres undefined)
< 5.00					COc1ccc(-c2ccc(Cc3ccncc3)cc2)cc1NC(=O)OC(C)(C)C
< 5.30					Oc1ccc(-c2ccc(C(O)n3ccnc3)cc2)cc1 (centres undefined)
6.19	6.48			6.38	c1cc(Cc2ccc(-c3ccsc3)cc2)ccn1
< 5.00					CC(C)(C(=O)c1cccnc1)c1cccnc1 [METYRAPONE]
6.12	6.64			6.33	c1cc(Cc2ccc(-c3ccc4[nH]ccc4c3)cc2)ccn1
6.36	5.95	5.94		6.20	Oc1ccc2cc(-c3ccc(Cc4ccncc4)cc3)ccc2c1
6.06	6.25			6.51	CC(=O)Nc1cccc(-c2ccc(Cc3ccncc3)cc2)c1
